In ChEMBL document CHEMBL3997850 (ACS Med Chem Lett, 2017):

Legend:
[1] = Half life in cynomolgus monkey at 4 mg/kg, iv by LC/MS/MS analysis; assay type: ADME, organism-based, Macaca fascicularis; settings: in vivo
Procedure, shortened: (§1)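 Male cynomolgus monkeys given 4 mg/kg IV (5% DMAC, 40% propylene glycol in saline) or 10 mg/kg orally (0.5% methylcellulose). EDTA plasma collected pre-dose through 24 h. Acetonitrile protein precipitation, then LC/MS/MS quantification, linear 2–10000 nM. PK parameters by standard non-compartmental methods.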

[2] = Volume of distribution at steady state in beagle dog at 5 mg/kg, iv or 10 mg/kg, po by LC/MS/MS analysis; assay type: ADME, organism-based, Canis lupus familiaris; settings: in vivo, read-out: Vdss
Procedure, shortened: (§2)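 Male beagle dogs dosed 5 mg/kg IV in 10% DMAC in saline or 10 mg/kg oral in 5% DMAC in 0.5% methylcellulose. EDTA blood taken from pre-dose to 24 h and spun to plasma. Plasma proteins precipitated with acetonitrile, then LC/MS/MS (linear 2–10000 nM, 0.1 mL plasma). Parameters derived by non-compartmental analysis.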

Liver [3] = experiment: Intrinsic clearance in rat hepatic S9 fraction at 5 uM in presence of UDPGA/NADPH measured over 30 mins by LC/MS analysis; assay type: ADME, tissue-based; settings: s9, 0.5 h
Procedure, shortened: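 Rat hepatic S9 (2 mg/mL protein) with compound 5 µM, 50 mM Tris-HCl pH 7.5, 8 mM MgCl2, 2 mM NADPH, 2 mM UDPGA, 12.7 µM alamethicin, 37 °C. Reaction started with S9. Aliquots taken over 0–30 min, quenched with acetonitrile, analyzed by LC/MS.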

[4] = Half life in beagle dog at 5 mg/kg, iv by LC/MS/MS analysis; assay type: ADME, organism-based, Canis lupus familiaris; settings: in vivo; procedure, shortened: as §2
Cytochrome P450 1A2 = target: T1, Cytochrome P450 1A2 (Homo sapiens, UniProt P05177); experiment: Inhibition of recombinant human CYP1A2 assessed as decrease in hydroxylation of 7-benzyloxy-4-trifluoromethyl-coumarin by fluorescence assay; assay type: ADME; settings: recombinant enzyme
T1 sequence (P05177 whole entry): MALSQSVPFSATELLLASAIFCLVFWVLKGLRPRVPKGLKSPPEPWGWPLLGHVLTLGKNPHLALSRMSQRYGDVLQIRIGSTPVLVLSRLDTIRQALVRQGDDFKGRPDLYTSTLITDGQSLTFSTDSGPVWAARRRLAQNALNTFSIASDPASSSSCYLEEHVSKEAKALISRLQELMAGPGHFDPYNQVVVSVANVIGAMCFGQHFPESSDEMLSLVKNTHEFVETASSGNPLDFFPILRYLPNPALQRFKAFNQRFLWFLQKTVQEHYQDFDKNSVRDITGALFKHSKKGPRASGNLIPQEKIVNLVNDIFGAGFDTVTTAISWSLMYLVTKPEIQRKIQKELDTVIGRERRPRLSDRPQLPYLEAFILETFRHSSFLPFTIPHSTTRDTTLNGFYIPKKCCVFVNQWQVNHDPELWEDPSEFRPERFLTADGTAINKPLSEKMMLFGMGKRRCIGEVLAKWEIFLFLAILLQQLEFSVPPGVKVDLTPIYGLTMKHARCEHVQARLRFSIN
Procedure, shortened: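 Recombinant human CYP1A2 or CYP3A4 with 7-benzyloxy-4-trifluoromethyl-coumarin at Km concentration; hydroxylation read by fluorescence. Inhibitor tested at 0–25 µM.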

[5] = Oral bioavailability in cynomolgus monkey at 10 mg/kg by LC/MS/MS analysis; assay type: ADME, organism-based, Macaca fascicularis; settings: in vivo; procedure, shortened: as §1
Canis familiaris [6] = experiment: Toxicity in dog up to 500 mg/kg/day after 28 days by clinical pathology test; assay type: organism-based, Canis lupus familiaris; settings: in vivo, 672 h
[7] = Half life in beagle dog at 10 mg/kg, po by LC/MS/MS analysis; assay type: ADME, organism-based, Canis lupus familiaris; settings: in vivo; procedure, shortened: as §2
Canis familiaris [8] = experiment: Toxicity in dog assessed as effect on food consumption up to 500 mg/kg/day after 28 days; assay type: organism-based, Canis lupus familiaris; settings: in vivo, 672 h
Cynomolgus monkey = experiment: AUC in cynomolgus monkey at 4 mg/kg, iv or 10 mg/kg, po by LC/MS/MS analysis; assay type: ADME, organism-based, Macaca fascicularis; settings: in vivo; procedure, shortened: as §1
Rattus norvegicus = experiment: AUC in rat at 5 mg/kg, iv or 5 mg/kg, po by LC/MS/MS analysis; assay type: ADME, organism-based; settings: in vivo
Procedure, shortened: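 Male rats, 5 mg/kg IV in 10% DMAC/saline or 5 mg/kg oral in 0.5% aqueous methylcellulose. Plasma (EDTA) sampled pre-dose to 24 h. Quantified by acetonitrile precipitation and LC/MS/MS (2–10000 nM range, 0.1 mL). Non-compartmental analysis of concentration–time data.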

Canis familiaris [9] = experiment: Toxicity in dog assessed as change in body weight up to 500 mg/kg/day after 28 days; assay type: organism-based, Canis lupus familiaris; settings: in vivo, 672 h
[10] = target: Voltage-gated inwardly rectifying potassium channel KCNH2 (Homo sapiens, UniProt Q12809); experiment: Inhibition of human ERG by patch clamp method
Sequence of Voltage-gated inwardly rectifying potassium channel KCNH2 (Q12809 whole entry): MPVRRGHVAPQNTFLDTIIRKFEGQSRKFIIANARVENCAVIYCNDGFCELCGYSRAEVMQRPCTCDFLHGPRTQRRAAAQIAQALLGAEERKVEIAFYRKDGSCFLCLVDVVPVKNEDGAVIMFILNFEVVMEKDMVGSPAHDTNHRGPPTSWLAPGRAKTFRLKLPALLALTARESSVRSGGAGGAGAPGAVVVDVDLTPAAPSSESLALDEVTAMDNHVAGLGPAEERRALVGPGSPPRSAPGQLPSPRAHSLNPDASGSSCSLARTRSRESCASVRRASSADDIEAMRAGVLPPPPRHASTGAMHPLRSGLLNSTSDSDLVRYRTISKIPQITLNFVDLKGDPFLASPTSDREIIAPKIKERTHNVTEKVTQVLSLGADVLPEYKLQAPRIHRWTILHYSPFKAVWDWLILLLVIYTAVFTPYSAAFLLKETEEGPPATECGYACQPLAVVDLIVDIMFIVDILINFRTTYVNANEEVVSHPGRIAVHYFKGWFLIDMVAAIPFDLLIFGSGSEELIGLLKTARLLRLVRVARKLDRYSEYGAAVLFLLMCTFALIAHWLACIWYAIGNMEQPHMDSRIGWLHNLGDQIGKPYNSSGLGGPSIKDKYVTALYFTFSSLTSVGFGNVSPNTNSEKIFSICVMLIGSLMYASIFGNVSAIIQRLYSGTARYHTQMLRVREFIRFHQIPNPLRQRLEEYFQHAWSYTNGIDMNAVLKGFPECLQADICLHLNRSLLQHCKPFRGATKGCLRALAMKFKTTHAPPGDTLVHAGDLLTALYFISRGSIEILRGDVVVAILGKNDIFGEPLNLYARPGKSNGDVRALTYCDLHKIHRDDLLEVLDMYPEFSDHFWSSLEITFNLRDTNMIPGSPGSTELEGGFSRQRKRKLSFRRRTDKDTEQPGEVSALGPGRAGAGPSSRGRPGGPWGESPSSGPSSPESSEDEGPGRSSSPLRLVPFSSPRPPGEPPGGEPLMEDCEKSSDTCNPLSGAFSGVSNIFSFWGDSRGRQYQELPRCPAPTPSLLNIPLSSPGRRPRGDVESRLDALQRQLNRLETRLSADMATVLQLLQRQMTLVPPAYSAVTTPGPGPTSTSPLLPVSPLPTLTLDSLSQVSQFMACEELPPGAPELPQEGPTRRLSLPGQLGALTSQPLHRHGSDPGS

Mus musculus [11] = experiment: Toxicity in mouse up to 2000 mg/kg/day after 28 days by clinical pathology test; assay type: organism-based; settings: in vivo, 672 h
Canis familiaris [12] = experiment: Toxicity in dog up to 500 mg/kg/day after 28 days by histopathology test; assay type: organism-based, Canis lupus familiaris; settings: in vivo, 672 h
[13] = Clearance in cynomolgus monkey at 4 mg/kg, iv or 10 mg/kg, po by LC/MS/MS analysis; assay type: ADME, organism-based, Macaca fascicularis; settings: in vivo; procedure, shortened: as §1
Liver [14] = experiment: Intrinsic clearance in rat hepatic S9 fraction at 5 uM in presence of UDPGA measured over 30 mins by LC/MS analysis; assay type: ADME; settings: s9, 0.5 h
[15] = Volume of distribution at steady state in cynomolgus monkey at 4 mg/kg, iv or 10 mg/kg, po by LC/MS/MS analysis; assay type: ADME, organism-based, Macaca fascicularis; settings: in vivo, read-out: Vdss; procedure, shortened: as §1
[16] = target: T2, Nuclear receptor subfamily 1 group I member 2 (Homo sapiens, UniProt O75469); experiment: Induction of PXR (unknown origin) expressed in human HepG2 cells after 24 hrs by dual-glo luciferase reporter gene assay; assay type: ADME, cell-based
T2 sequence (O75469 whole entry): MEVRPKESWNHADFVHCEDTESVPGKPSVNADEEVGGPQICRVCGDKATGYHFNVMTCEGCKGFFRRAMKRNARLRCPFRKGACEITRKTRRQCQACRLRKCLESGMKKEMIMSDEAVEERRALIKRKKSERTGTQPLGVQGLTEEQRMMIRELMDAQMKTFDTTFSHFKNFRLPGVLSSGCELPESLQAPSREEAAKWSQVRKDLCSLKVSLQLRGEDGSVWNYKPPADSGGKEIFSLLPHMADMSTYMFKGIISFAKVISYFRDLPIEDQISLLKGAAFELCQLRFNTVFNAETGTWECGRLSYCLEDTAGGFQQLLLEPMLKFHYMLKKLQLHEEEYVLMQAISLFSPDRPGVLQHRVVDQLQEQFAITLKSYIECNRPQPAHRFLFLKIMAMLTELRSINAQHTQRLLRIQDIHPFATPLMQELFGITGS
Procedure, shortened: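 HepG2 cells transfected with human or rat PXR/CYP3A4 reporter, grown 24 h in phenol-red-free MEM with 2 mM L-glutamine and 10% charcoal-stripped FBS at 37 °C, 5% CO2. Compound added at 10 µM final with 0.6% DMSO for 24 h. Dual-Glo firefly then Renilla luminescence read; firefly/Renilla ratio normalized to control-compound wells as % induction.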

Mus musculus [17] = experiment: Toxicity in mouse up to 2000 mg/kg/day after 28 days by histopathology test; assay type: organism-based; settings: in vivo, 672 h
[18] = Half life in cynomolgus monkey at 10 mg/kg, po by LC/MS/MS analysis; assay type: ADME, organism-based, Macaca fascicularis; settings: in vivo; procedure, shortened: as §1
Mus musculus [19] = experiment: Toxicity in mouse assessed as change in body weight up to 2000 mg/kg/day after 28 days; assay type: organism-based; settings: in vivo, 672 h

half-life [1]: 3.3 h | Vd [2]: 0.7 L/kg | CLH (Liver [3]): 12 mL/min/kg | half-life [4]: 3.1 h | inhibition (INH) (Cytochrome P450 1A2): Not Active | bioavailability [5]: 33% | half-life [7]: 4.9 h | AUC (Cynomolgus monkey): 9.3 µM·h | AUC (Rattus norvegicus): 1.3 µM·h | clearance [13]: 13.3 mL/min/kg | CLH (Liver [14]): 6.7 mL/min/kg | Vd [15]: 1.8 L/kg | Activity [16]: Not Active | half-life [18]: 2.7 h
SMILES: NS(=O)(=O)NCCNc1nonc1C(=NO)Nc1ccc(F)c(Br)c1 [EPACADOSTAT]
Activity (Canis familiaris [6]): Non-Toxic | Activity (Canis familiaris [8]): Non-Toxic | Activity (Canis familiaris [9]): Non-Toxic | inhibition (INH) [10]: Not Active | Activity (Mus musculus [11]): Non-Toxic | Activity (Canis familiaris [12]): Non-Toxic | Activity (Mus musculus [17]): Non-Toxic | Activity (Mus musculus [19]): Non-Toxic
